The structures appear in SMILES notation. Active and inactive are the calls of the source.

A word on the IC50: it is the concentration that gives 50% inhibition. A word on the half-life: it is the time needed for the level to fall by half in the phase considered. The T/C is the ratio of treated to control. One may read the fraction unbound as the share of the substance not bound to proteins or other matrix. Low readings indicate little free substance, high ones much free substance.

The nature of series [1]: Chemical stability of the compound in Et3N/CH2Cl2 solution after 48 hrs. The class given is physicochemical.
Series [2] is described as follows: Chemical stability of the compound in 1:1 of TFA/CH2Cl2-4N HCl/EtOAc solution for 48 hrs. It counts as physicochemical. Particulars: buffer.
Series [3] is described as follows: Drug degradation in NaHCO3/MeOH solution assessed as hydrolysis after 24 hrs. It counts as physicochemical. Particulars: read-out: Drug degradation.
Series [4] in a line: Chemical stability of the compound in DMAP/CH2Cl2 solution after 24 hrs. It counts as physicochemical.
A short description of series [5]: Chemical stability in MeOH after 48 hrs in presence of 100 equiv BnSH and BnOH. It counts as physicochemical. The method, boiled down: (§1)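 Compound exposed to 100 equiv each of BnSH and BnOH in MeOH or THF at 23 °C for 48 h and monitored for cleavage.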
Series [6] can be described thus: Drug degradation in NaHCO3/1:1 of DMF:H2O solution assessed as hydrolysis after 2 hrs. Particulars: NaHCO3 in 1:1 DMF:H2O solution; read-out: Drug degradation. The class given is physicochemical.
Series [7] is described as follows: Chemical stability in THF after 24 hrs in presence of BnNH2. The class given is physicochemical.
Series [8] is described as follows: Drug degradation in NaHCO3/1:1 of DMF:H2O solution assessed as hydrolysis after 48 hrs. The class given is physicochemical. The following applies: NaHCO3 in 1:1 DMF:H2O solution; read-out: Drug degradation.
A short description of series [9]: Chemical stability of the compound in NaHCO3/THF solution after 24 hrs. The class given is physicochemical.
A short description of series [10]: Chemical stability in THF after 48 hrs in presence of 100 equiv BnSH and BnOH. It counts as physicochemical. In short, it runs like this:
as §1

A short description of series [11]: Drug degradation in NaHCO3/MeOH solution assessed as hydrolysis after 48 hrs. It counts as physicochemical. Particulars: read-out: Drug degradation.
A short description of series [12]: Chemical stability of the compound in NaHCO3/THF solution after 2 hrs. The class given is physicochemical.
Series [13] in a line: Chemical stability of the compound in Et3N/CH2Cl2 solution after 24 hrs. The class given is physicochemical.
The nature of series [14]: Drug degradation in DMAP/CH2Cl2 solution assessed as hydrolysis after 48 hrs. The class given is physicochemical. Particulars: read-out: Drug degradation.
A short description of series [15]: Chemical stability of the compound in DMAP/CH2Cl2 solution after 2 hrs. The class given is physicochemical.
The nature of series [16]: Drug degradation in MeOH after 24 hrs in presence of 100 equiv BnNH2. The class given is physicochemical.
The nature of series [17]: Drug degradation in 1:1 of TFA/CH2Cl2-4N HCl/EtOAc solution assessed as cleavage of Boc protecting group. The class given is physicochemical. Particulars: buffer.
A short description of series [18]: Drug degradation in NaHCO3/1:1 of THF:H2O solution assessed as hydrolysis after 2 hrs. The following applies: NaHCO3 in 1:1 THF:H2O solution; read-out: Drug degradation. It counts as physicochemical.
Series [19] has as its system L1210. The series can be described thus: Cytotoxicity against mouse L1210 cells. It counts as functional, cell-based.
A short description of series [20]: Drug degradation in NaHCO3/THF solution assessed as hydrolysis after 48 hrs. It counts as physicochemical. The following applies: read-out: Drug degradation.
A short description of series [21]: Drug degradation in NaHCO3/1:1 of THF:H2O solution assessed as hydrolysis after 24 hrs. It counts as physicochemical. The following applies: NaHCO3 in 1:1 THF:H2O solution; read-out: Drug degradation.
Series [22] is described as follows: Drug degradation in NaHCO3/1:1 of DMF:H2O solution assessed as hydrolysis after 24 hrs. It counts as physicochemical. The following applies: NaHCO3 in 1:1 DMF:H2O solution; read-out: Drug degradation.
Series [23] in a line: Drug degradation in NaHCO3/1:1 of THF:H2O solution assessed as hydrolysis after 48 hrs. The class given is physicochemical. The following applies: NaHCO3 in 1:1 THF:H2O solution; read-out: Drug degradation.
Series [24] can be described thus: Chemical stability of the compound in Et3N/CH2Cl2 solution after 2 hrs. The class given is physicochemical.
Series [25] in a line: Drug degradation in NaHCO3/MeOH solution assessed as hydrolysis after 2 hrs. It counts as physicochemical. Particulars: read-out: Drug degradation.
Series [26] can be described thus: Half life in calf serum at 2 uM by RP-HPLC analysis. The following applies: cattle. The class given is ADME, cell-free, Bos taurus.
The subject of series [27] is L1210. Nature of the series: Antitumor activity against mouse L1210 cells xenografted in DBA/2J mouse assessed as disease cure at 100 […], ip administered on day 1, 5 and 9 measured up to 250 days. The class given is functional, organism-based.
Series [28] concerns L1210. Nature of the series: Antitumor activity against mouse L1210 cells xenografted in DBA/2J mouse assessed as disease cure at 60 […], ip administered on day 1, 5 and 9 measured up to 250 days. It counts as functional, organism-based.
Series [29] has as its system L1210. Nature of the series: Antitumor activity against mouse L1210 cells xenografted in DBA/2J mouse assessed as mean survival days at 60 ug/kg, ip administered on day 1, 5 and 9 relative to control. It counts as functional.
The test system of series [30] is L1210. Nature of the series: Antitumor activity against mouse L1210 cells xenografted in DBA/2J mouse assessed as mean survival days at 500 ug/kg, ip administered on day 1, 5 and 9 relative to control. It counts as functional. The method, boiled down: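 Syngeneic L1210 cells (1 × 10⁶) given ip to B6D2F1 mice on day 0. Ten mice per group, randomised to vehicle control or treatment. Compound given in 100% DMSO ip on days 1, 5 and 9, with daily monitoring. T/C = total survival days of treated group ÷ total survival days of control × 100.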

Series [31] concerns L1210. The series can be described thus: Antitumor activity against mouse L1210 cells xenografted in DBA/2J mouse assessed as mean survival days at 100 ug/kg, ip administered on day 1, 5 and 9 relative to control. It counts as functional.
Series [32] concerns L1210. Nature of the series: Antitumor activity against mouse L1210 cells xenografted in DBA/2J mouse assessed as disease cure at 250 […], ip administered on day 1, 5 and 9 measured up to 250 days. It counts as functional, organism-based.
Series [33] has as its system L1210. Nature of the series: Antitumor activity against mouse L1210 cells xenografted in DBA/2J mouse assessed as mean survival days at 250 ug/kg, ip administered on day 1, 5 and 9 relative to control. The class given is functional.
Series [34] concerns L1210. Nature of the series: Antitumor activity against mouse L1210 cells xenografted in DBA/2J mouse assessed as disease cure at 500 […], ip administered on day 1, 5 and 9 measured up to 250 days. The class given is functional, organism-based.
Series [35] can be described thus: Drug degradation in phosphate buffer assessed as cleavage over 4 weeks. It counts as physicochemical. The following applies: 672 h.
For series [36], the system named is L1210. Nature of the series: Antitumor activity against mouse L1210 cells xenografted in DBA/2J mouse assessed as mean survival days at 9000 ug/kg, ip administered on day 1, 5 and 9 relative to control. The class given is functional.
Series [37] concerns L1210. Nature of the series: Antitumor activity against mouse L1210 cells xenografted in DBA/2J mouse assessed as disease cure at 300 […], ip administered on day 1, 5 and 9 measured up to 250 days. It counts as functional, organism-based.
Series [38] concerns L1210. The series can be described thus: Antitumor activity against mouse L1210 cells xenografted in DBA/2J mouse assessed as mean survival days at 3000 ug/kg, ip administered on day 1, 5 and 9 relative to control. It counts as functional.
Series [39] concerns L1210. The series can be described thus: Antitumor activity against mouse L1210 cells xenografted in DBA/2J mouse assessed as disease cure at 3000 […], ip administered on day 1, 5 and 9 measured up to 250 days. The class given is functional, organism-based.
Series [40] can be described thus: Fraction unbound in human plasma incubated over 48 hrs. It counts as ADME, cell-free.
Series [41] has as its system L1210. Nature of the series: Antitumor activity against mouse L1210 cells xenografted in DBA/2J mouse assessed as disease cure at 9000 […], ip administered on day 1, 5 and 9 measured up to 250 days. The class given is functional, organism-based.
The next series deals with Nucleic Acid. The series can be described thus: Binding affinity to w794 DNA assessed as DNA alkylation by cell-free assay. It counts as nucleic-acid assay.
A short description of series [42]: Chemical stability of the compound in 1:1 of TFA/CH2Cl2-4N HCl/EtOAc solution up to 72 hrs. The class given is physicochemical. Particulars: buffer.
Series [43] has as its system L1210. Nature of the series: Antitumor activity against mouse L1210 cells xenografted in DBA/2J mouse assessed as mean survival days at 1000 ug/kg, ip administered on day 1, 5 and 9 relative to control. It counts as functional.
In series [44] the test system is L1210. The series can be described thus: Antitumor activity against mouse L1210 cells xenografted in DBA/2J mouse assessed as disease cure at 1000 […], ip administered on day 1, 5 and 9 measured up to 250 days. The class given is functional, organism-based.
The test system of series [45] is L1210. The series can be described thus: Antitumor activity against mouse L1210 cells xenografted in DBA/2J mouse assessed as mean survival days at 300 ug/kg, ip administered on day 1, 5 and 9 relative to control. The class given is functional.
A short description of series [46]: Half life in human plasma at 1 ug/mL at pH 7 by HPLC analysis. The class given is ADME, cell-free.

On to `CC(C)(C)OC(=O)N1C[C@@H](CCl)c2c1cc1c3c(cccc23)NC(=O)O1`, for which the Stability result in [1], in series [2], in [4], in series [5], in [7] and in series [9] was “Stable” throughout. Also, the Stability result in [10], in series [12], in series [13], in series [15] and in [24] was “Stable” throughout. Moreover, the degraded at 24 h was determined as 74% in [3], 4% in series [21] and 12% in [22]. The figures for the degraded at 2 h in series [6], in [18] and in series [25] were 7%, below 4% and 18%, respectively. In addition, the degraded at 48 h in series [8] is 19%; in series [11], 100%; in series [14] it was 12%; in [20], 7%; in [23] it was 9%. Also, the Drug degradation result in [16] and in series [17] was “Active” in each case. Besides, in the series on L1210 [19], half-maximal inhibition (IC50) was put at 4900 nM.
In the case of `O=C1Nc2cccc3c4c(cc(c23)O1)N(C(=O)c1cc2cc(NC(=O)c3cc5ccccc5[nH]3)ccc2[nH]1)C[C@@H]4CCl`, in the series with L1210 [19], it took 40 nM to reach half-maximal inhibition (IC50).
In the case of `Br.COC(=O)c1c(C)[nH]c2c(OC(=O)N3CCN(C)CC3)cc3c(c12)[C@H](CBr)CN3C(=O)c1cc2cc(OC)c(OC)c(OC)c2[nH]1` [PIBROZELESIN HYDROBROMIDE], the half-life at 2 µM in series [26] was 20 h.
As for `O=C(Nc1ccc2[nH]c(C(=O)N3C[C@@H](CCl)c4c3cc(O)c3ccccc43)cc2c1)c1cc2ccccc2[nH]1` [SECO-CBI-INDOLE], the result in the series on L1210 [27], in the series on L1210 [28], in the series on L1210 [32] and in the series with L1210 [34] was inactive. In addition, the T/C stood at 197% in the series with L1210 [29], 17% in the series on L1210 [30], 36% in the series with L1210 [31] and 21% in the series with L1210 [33].
As to `Nc1cccc2c1C(=O)C=C1N(C(=O)c3cc4cc(NC(=O)c5cc6ccccc6[nH]5)ccc4[nH]3)CC3CC123` (racemic), half-maximal inhibition with L1210 [19] (IC50) was put at 0.21 nM.
In the series on L1210 [19], `CC(C)(C)OC(=O)N1C[C@H](CCl)c2c1cc1c3c(cccc23)NC(=O)O1` returned an IC50 of 5800 nM.
In the series with L1210 [19], `COc1c(O)c2c(c3cc(C(=O)N4CCc5c4c(O)c(OC)c4[nH]c(C(=O)N6C[C@@H]7C[C@]78C6=CC(=O)c6[nH]cc(C)c68)cc54)[nH]c13)CCN2C(N)=O` gave an IC50 of 0.02 nM. This lies in the picomolar range.
As for `O=C1Nc2cccc3c4c(cc(c23)O1)N(C(=O)c1cc2cc(NC(=O)c3cc5ccccc5[nH]3)ccc2[nH]1)C[C@H]4CCl`, the Drug degradation result in series [35] is “Not Active”. The T/C is above 980% with L1210 [36], above 310% with L1210 [38], above 275% with L1210 [43] and 140% in the series on L1210 [45]. For the same compound, the outcome with L1210 [37], in the series with L1210 [39], in the series on Nucleic Acid and in the series with L1210 [44] was inactive. Further, the fraction unbound at 48 h in series [40] came out at 0.05. In addition, the result with L1210 [41] was Active. Moreover, the Stability entry in series [42] is recorded as “Stable”. Besides, the IC50 in the series on L1210 [19] stood at 6.6 nM.
In series [46], `CCN(CC)c1ccc2cc(C(=O)Nc3ccc4[nH]c(C(=O)N5C[C@@H](CCl)c6c5cc(OC(=O)Nc5ccccc5)c5[nH]cc(C)c65)cc4c3)oc2c1` [CARZELESIN] yielded a half-life at 1 ug/mL below 1 h.

Values taken from ChEMBL document CHEMBL2150954, “A novel, unusually efficacious duocarmycin carbamate prodrug that releases no residual byproduct” (J Med Chem, 2012).
